{"source": "ChEMBL document CHEMBL1955770", "about": "“Inhibition of S/G2 phase CDK4 reduces mitotic fidelity” (J Biol Chem, 2006)", "key": {"[1]": {"test_system": "HeLa", "assay": "Cell cycle arrest in human HeLa cells assessed as accumulation at G1 phase at 2 uM treated 4 hr and measured 12 hr post double thymidine-synchrony release using propidium iodide staining by FACS analysis (reference value: 81 %)", "format": "functional"}, "[2]": {"test_system": "COLO 205", "assay": "Toxicity in human COLO205 cells at 8 uM by MTT assay", "format": "cell-based", "conditions": "colo 205, 8 µM"}, "[3]": {"test_system": "HeLa", "assay": "Cell cycle arrest in human HeLa cells assessed as accumulation at G1 phase at 2 uM treated 6 hr and measured 12 hr post double thymidine-synchrony release using propidium iodide staining by FACS analysis (reference value: 81 %)", "format": "functional"}, "[4]": {"test_system": "HeLa", "assay": "Cell cycle arrest in synchronized human HeLa cells assessed as large multinuclear cell formation at 2 uM by time-lapse microscopy", "format": "functional, cell-based"}, "[5]": {"test_system": "HeLa", "assay": "Induction of abberent mitosis in human HeLa cells expressing GFP-H2B assessed as normal survivin staining cells at 2 uM by immunofluorescence method (reference value: 7%)", "format": "functional"}, "[6]": {"assay": "Cell cycle arrest in human SK-MEL-13 cells assessed as accumulation at G1 phase at 2 uM treated 1 hr and measured 12 hr post double hydroxyurea-synchrony release using propidium iodide staining by FACS analysis (reference value: 40 %)", "format": "functional, cell-based", "summary_of_the_method": "(§1)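 SK-Mel-13 cells synchronized with 2 mM hydroxyurea, then treated with 2 μM CDK4 inhibitor or left untreated 1 h after release. Harvested at indicated times post-release, ethanol-fixed, propidium iodide/RNase stained, and DNA content read by FACS. Proportions of G1, S and G2/M cells derived with ModFit.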"}, "[7]": {"test_system": "HeLa", "assay": "Cell cycle arrest in Rb-deficient human HeLa cells assessed as accumulation at sub-diploid phase at 2 uM after 24 hrs by FACS analysis", "format": "functional", "summary_of_the_method": "(§2)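 Ethanol-fixed cells stained with propidium iodide/RNase A, DNA content read by FACS, phase and sub-diploid fractions calculated with ModFit.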"}, "[8]": {"test_system": "HeLa", "assay": "Cell cycle arrest in human HeLa cells assessed as accumulation at G1 phase at 2 uM treated 4 hr and measured 8 hr post double thymidine-synchrony release using propidium iodide staining by FACS analysis (reference value: 6 %)", "format": "functional"}, "[9]": {"test_system": "HeLa", "assay": "Cell cycle arrest in human HeLa cells assessed as accumulation at S phase at 2 uM treated 4 hr and measured 8 hr post double thymidine-synchrony release using propidium iodide staining by FACS analysis (reference value: 8 %)", "format": "functional", "summary_of_the_method": "(§3)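 Cells harvested at set times post-release, fixed in 70% ethanol, stained with 5 μg/ml propidium iodide plus 0.5 mg/ml RNase A, and analysed by flow cytometry. Cell-cycle phase fractions calculated by ModFit.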"}, "[10]": {"test_system": "HeLa", "assay": "Cell cycle arrest in human HeLa cells assessed as accumulation at G2/M phase at 2 uM treated 4 hr and measured 12 hr post double thymidine-synchrony release using propidium iodide staining by FACS analysis (reference value: 17 %)", "format": "functional", "summary_of_the_method": "as §3"}, "[11]": {"test_system": "A2058", "assay": "Cell cycle arrest in human A2058 cells assessed as accumulation at S phase at 2 uM treated 1 hr and measured 8 hr post double hydroxyurea-synchrony release using propidium iodide staining by FACS analysis (reference value: 52 %)", "format": "functional"}, "[12]": {"test_system": "HeLa", "assay": "Decrease in borealin protein expression in human HeLa cells at 2 uM measured 14 hr post thymidine-synchrony release by immunoblot analysis", "format": "functional, cell-based", "summary_of_the_method": "(§4)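 Synchronized HeLa cells given 2 μM CDK4 inhibitor in early S phase and harvested at set times post-release. Lysed in supplemented NETN buffer on ice for 20 min. Lysates run on SDS-PAGE and immunoblotted for survivin, borealin and other chromosomal passenger proteins, with ECL detection. Cyclin D3 served as loading control.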"}, "[13]": {"test_system": "HeLa", "assay": "Effect on aurora B protein expression in human HeLa cells at 2 uM measured 14 hr post thymidine-synchrony release by immunoblot analysis", "format": "functional, cell-based", "summary_of_the_method": "as §4"}, "[14]": {"test_system": "HeLa", "assay": "Cell cycle arrest in human HeLa cells assessed as time delay in progression through G2/M phase at 2 uM treated at 4 hr post double thymidine-synchrony release using propidium iodide staining by FACS analysis", "format": "functional", "summary_of_the_method": "as §3"}, "[15]": {"target": "Cyclin-dependent kinase 4 (Homo sapiens) (UniProt P11802)", "sequence (P11802 whole entry)": "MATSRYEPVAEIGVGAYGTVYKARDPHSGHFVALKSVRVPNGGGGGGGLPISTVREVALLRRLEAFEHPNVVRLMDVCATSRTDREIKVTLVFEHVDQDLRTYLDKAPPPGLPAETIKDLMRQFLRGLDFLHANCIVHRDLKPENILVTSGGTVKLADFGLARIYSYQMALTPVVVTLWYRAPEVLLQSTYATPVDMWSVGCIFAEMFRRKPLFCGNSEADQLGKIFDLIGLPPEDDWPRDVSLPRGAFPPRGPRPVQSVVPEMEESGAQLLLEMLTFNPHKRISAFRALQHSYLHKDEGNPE", "assay": "Inhibition of CDK4-mediated Rb phosphorylation at ser 795 in human HCT116 cells at 3 times IC90 after 4 hrs by immunoblot analysis", "format": "cell-based", "conditions": "HCT-116", "summary_of_the_method": "(§5)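 Asynchronous HCT-116 cells (DMEM, 3 mM HEPES, 10% serum, 37 °C, 5% CO₂) were given increasing inhibitor doses for 4 or 24 h. Lysis in NETN with phosphatase and protease inhibitors, then SDS-PAGE, nitrocellulose transfer and immunoblot for phospho-Rb (Ser-795) with HRP secondary and chemiluminescence.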"}, "[16]": {"test_system": "HeLa", "assay": "Cell cycle arrest at G2 phase in human HeLa cells assessed as delay in phosphotyrosine 15 CDK1 accumulation at 2 uM treated at early S phase measured after 6-14 hr post thymidine-synchrony release by immunoblot method", "format": "functional, cell-based", "summary_of_the_method": "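HeLa cells synchronized by double thymidine block and released, treated with 2 μM inhibitor in early S phase, or left untreated. Harvested at set times after release, lysed in NETN with phosphatase and protease inhibitors, run on SDS-PAGE and immunoblotted for cyclin B1 and phosphotyrosine 15 CDK1/2, with cyclin D3 as loading control. Detection by HRP secondary and ECL.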"}, "[17]": {"assay": "Cell cycle arrest in Rb-competent human SK-MEL-13 cells assessed as accumulation at G2/M phase at 2 uM after 24 hrs by FACS analysis", "format": "functional", "summary_of_the_method": "as §2"}, "[18]": {"target": "Cyclin-dependent kinase 4/cyclin D1 (Homo sapiens, UniProt P11802)", "sequence (P11802 whole entry)": "as above", "sequence (P24385 whole entry, further chain)": "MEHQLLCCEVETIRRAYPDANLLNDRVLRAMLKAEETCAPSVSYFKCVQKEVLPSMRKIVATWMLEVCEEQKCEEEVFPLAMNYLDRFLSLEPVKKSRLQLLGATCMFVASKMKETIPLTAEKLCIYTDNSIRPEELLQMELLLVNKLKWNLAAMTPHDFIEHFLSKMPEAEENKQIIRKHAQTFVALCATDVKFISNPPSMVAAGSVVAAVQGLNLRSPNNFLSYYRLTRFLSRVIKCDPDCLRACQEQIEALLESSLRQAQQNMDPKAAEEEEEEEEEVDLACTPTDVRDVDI", "assay": "Inhibition of human GST-tagged CDK4-cyclin D1 using his-tagged Rb as substrate after 30 mins by scintillation counting method", "format": "protein-complex assay"}, "[19]": {"test_system": "HeLa", "assay": "Cell cycle arrest in human HeLa cells transfected with cyclin D3 siRNA at 2 uM measured after 8 to 20 hr post hydroxyurea-synchrony release by time-lapse microscopy", "format": "functional, cell-based", "summary_of_the_method": "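HeLa cells transfected with 20 nM cyclin D3 siRNA number 1 or scrambled siRNA, then synchronized by overnight 2 mM hydroxyurea block and released. Treated with CDK4 inhibitor, siRNA, or both; entry into mitosis followed by time-lapse microscopy.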"}, "[20]": {"test_system": "RKO", "assay": "Antiproliferative activity against human RKO cells assessed as inhibition of S phase after 48 hrs by MTT assay", "format": "functional, cell-based", "summary_of_the_method": "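Cells grown in DMEM with 3 mM HEPES and 10% Serum Supreme at 37 °C, 5% CO2. Proliferation read by MTT assay 48 h after drug addition; IC50 given as mean of two separate determinations, each in duplicate.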"}, "[21]": {"assay": "Cell cycle arrest in human SK-MEL-13 cells assessed as accumulation at S phase at 2 uM treated 1 hr and measured 10 hr post double hydroxyurea-synchrony release using propidium iodide staining by FACS analysis (reference value: 16 %)", "format": "functional, cell-based", "summary_of_the_method": "as §1"}, "[22]": {"target": "Cyclin-dependent kinase 4 (Homo sapiens) (UniProt P11802)", "assay": "Inhibition of CDK4-mediated Rb phosphorylation at ser 795 in human HCT116 cells at 3 times IC90 after 24 hrs by immunoblot analysis", "format": "cell-based", "conditions": "HCT-116", "summary_of_the_method": "as §5"}, "[23]": {"test_system": "HCT-116", "assay": "Toxicity in human HCT116 cells at 8 uM by MTT assay", "format": "cell-based", "conditions": "hct-116, 8 µM"}, "[24]": {"assay": "Cell cycle arrest in human SK-MEL-13 cells assessed as time taken to reach peak mitosis at 2 uM treated 1 hr and post double hydroxyurea-synchrony release using propidium iodide staining by FACS analysis", "format": "functional, cell-based", "summary_of_the_method": "as §1"}, "[25]": {"target": "Insulin receptor (Homo sapiens, UniProt P06213)", "sequence (P06213 28-758 limits assumed)": "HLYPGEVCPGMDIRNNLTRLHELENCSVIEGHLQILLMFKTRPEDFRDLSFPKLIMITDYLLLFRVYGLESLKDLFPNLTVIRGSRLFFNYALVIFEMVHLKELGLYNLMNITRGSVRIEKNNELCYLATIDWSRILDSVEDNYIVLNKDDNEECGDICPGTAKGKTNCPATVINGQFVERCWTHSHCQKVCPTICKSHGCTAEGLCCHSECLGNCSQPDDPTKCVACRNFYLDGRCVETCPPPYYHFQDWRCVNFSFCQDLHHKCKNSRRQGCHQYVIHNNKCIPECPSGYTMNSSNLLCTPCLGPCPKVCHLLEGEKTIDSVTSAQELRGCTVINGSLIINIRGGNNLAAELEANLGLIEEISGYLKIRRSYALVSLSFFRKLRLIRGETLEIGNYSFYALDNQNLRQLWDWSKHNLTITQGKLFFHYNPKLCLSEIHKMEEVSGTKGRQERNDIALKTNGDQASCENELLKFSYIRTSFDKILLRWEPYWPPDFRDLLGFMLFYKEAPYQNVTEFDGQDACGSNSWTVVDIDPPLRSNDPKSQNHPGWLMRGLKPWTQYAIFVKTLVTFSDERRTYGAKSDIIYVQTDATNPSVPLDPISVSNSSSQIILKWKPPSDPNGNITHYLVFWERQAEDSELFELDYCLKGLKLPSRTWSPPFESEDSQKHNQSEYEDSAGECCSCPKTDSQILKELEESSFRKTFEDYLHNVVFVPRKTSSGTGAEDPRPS", "sequence (P06213 763-1382 limits assumed)": "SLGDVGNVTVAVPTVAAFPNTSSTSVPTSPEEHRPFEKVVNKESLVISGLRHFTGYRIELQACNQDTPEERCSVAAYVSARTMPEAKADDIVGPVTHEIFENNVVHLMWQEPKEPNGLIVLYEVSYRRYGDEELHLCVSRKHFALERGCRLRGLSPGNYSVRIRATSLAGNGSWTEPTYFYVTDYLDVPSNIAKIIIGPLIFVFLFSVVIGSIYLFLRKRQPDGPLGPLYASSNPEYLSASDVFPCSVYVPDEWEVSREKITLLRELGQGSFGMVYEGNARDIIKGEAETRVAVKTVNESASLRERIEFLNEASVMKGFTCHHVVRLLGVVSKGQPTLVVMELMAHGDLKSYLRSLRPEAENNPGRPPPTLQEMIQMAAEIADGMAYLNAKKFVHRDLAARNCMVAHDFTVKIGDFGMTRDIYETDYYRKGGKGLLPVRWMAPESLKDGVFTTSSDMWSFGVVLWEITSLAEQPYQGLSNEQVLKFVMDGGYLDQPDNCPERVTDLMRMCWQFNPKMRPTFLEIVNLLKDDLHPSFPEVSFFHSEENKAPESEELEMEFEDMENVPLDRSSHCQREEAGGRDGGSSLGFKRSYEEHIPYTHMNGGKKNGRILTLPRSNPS", "assay": "Inhibition of insulin receptor using fluorescent substrate by IMAP assay", "summary_of_the_method": "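Run in-house using IMAP: phosphorylated fluorescent peptide substrate binds preferentially to immobilized metal beads, which quantifies kinase activity. ATP at 3× the Km of each enzyme.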"}}, "note": "Calls of active or inactive are those of the source. The rule behind the calls is not given here.", "data": [{"smiles": "COc1cccc(C(=O)c2sc(Nc3ccc(N4CCN(C(C)C)CC4)cc3)nc2N)c1", "values": [{"measurement": "Activity", "setting": "[1]", "value": 36, "unit": "%"}, {"measurement": "Activity", "setting": "[2]", "value": "Toxic"}, {"measurement": "Activity", "setting": "[3]", "value": 73, "unit": "%"}, {"measurement": "Activity", "setting": "[4]", "value": "Active"}, {"measurement": "Activity", "setting": "[5]", "value": 23, "unit": "%"}, {"measurement": "Activity", "setting": "[6]", "value": 13, "unit": "%"}, {"measurement": "Activity", "setting": "[7]", "value": 10, "unit": "%"}, {"measurement": "Activity", "setting": "[8]", "value": 5, "unit": "%"}, {"measurement": "Activity", "setting": "[9]", "value": 4, "unit": "%"}, {"measurement": "Activity", "setting": "[10]", "value": 62, "unit": "%"}, {"measurement": "Activity", "setting": "[11]", "value": 23, "unit": "%"}, {"measurement": "Activity", "setting": "[12]", "value": "Active"}, {"measurement": "Activity", "setting": "[13]", "value": "inactive"}, {"measurement": "Time", "setting": "[14]", "value": 2, "unit": "h"}, {"measurement": "inhibition", "setting": "[15]", "value": "Active"}, {"measurement": "Activity", "setting": "[16]", "value": "Active"}, {"measurement": "Activity", "setting": "[17]", "value": 19, "unit": "%"}, {"measurement": "IC50", "setting": "[18]", "value": 20, "unit": "nM"}, {"measurement": "Activity", "setting": "[19]", "value": "Active"}, {"measurement": "IC50", "setting": "[20]", "value": 540, "unit": "nM"}, {"measurement": "Activity", "setting": "[21]", "value": 14, "unit": "%"}, {"measurement": "inhibition", "setting": "[22]", "value": "Active"}, {"measurement": "Activity", "setting": "[23]", "value": "Toxic"}, {"measurement": "TIME", "setting": "[24]", "value": 10, "unit": "h"}, {"measurement": "IC50", "setting": "[25]", "value": 24000, "unit": "nM"}]}, {"smiles": "CN1CCN(c2ccc(Nc3nc(N)c(C(=O)c4ccc5c(c4)OCCO5)s3)cc2)CC1", "values": [{"measurement": "Activity", "setting": "[1]", "value": 36, "unit": "%"}, {"measurement": "Activity", "setting": "[2]", "value": "Toxic"}, {"measurement": "Activity", "setting": "[3]", "value": 73, "unit": "%"}, {"measurement": "Activity", "setting": "[4]", "value": "Active"}, {"measurement": "Activity", "setting": "[5]", "value": 23, "unit": "%"}, {"measurement": "Activity", "setting": "[6]", "value": 13, "unit": "%"}, {"measurement": "Activity", "setting": "[7]", "value": 10, "unit": "%"}, {"measurement": "Activity", "setting": "[8]", "value": 5, "unit": "%"}, {"measurement": "Activity", "setting": "[9]", "value": 4, "unit": "%"}, {"measurement": "Activity", "setting": "[10]", "value": 62, "unit": "%"}, {"measurement": "Activity", "setting": "[11]", "value": 23, "unit": "%"}, {"measurement": "Activity", "setting": "[12]", "value": "Active"}, {"measurement": "Activity", "setting": "[13]", "value": "inactive"}, {"measurement": "Time", "setting": "[14]", "value": 2, "unit": "h"}, {"measurement": "inhibition", "setting": "[15]", "value": "Active"}, {"measurement": "Activity", "setting": "[16]", "value": "Active"}, {"measurement": "Activity", "setting": "[17]", "value": 19, "unit": "%"}, {"measurement": "IC50", "setting": "[18]", "value": 20, "unit": "nM"}, {"measurement": "Activity", "setting": "[19]", "value": "Active"}, {"measurement": "IC50", "setting": "[20]", "value": 1600, "unit": "nM"}, {"measurement": "Activity", "setting": "[21]", "value": 14, "unit": "%"}, {"measurement": "inhibition", "setting": "[22]", "value": "Active"}, {"measurement": "Activity", "setting": "[23]", "value": "Toxic"}, {"measurement": "TIME", "setting": "[24]", "value": 10, "unit": "h"}, {"measurement": "IC50", "setting": "[25]", "value": 71000, "unit": "nM"}]}]}
